Results from ChEMBL document CHEMBL2311334, “Synthesis and evaluation of 8-oxoadenine derivatives as potent Toll-like receptor 7 agonists with high water solubility” (Bioorg Med Chem Lett, 2013).
Converted amounts (≈) assume the structure as drawn.

Tests used:
[1] = Aqueous solubility in pH 7.4 buffer; type: physicochemical
Procedure, shortened: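 Solubility measured in pH 7.4 buffer.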

Toll-like receptor 7 [2] = target: T1, Toll-like receptor 7 (Homo sapiens, UniProt Q9NYK1); assay: Agonist activity at human TLR7 expressed in HEK293 cells by NFkappaB SEAP reporter gene assay; type: cell-based
T1 sequence (Q9NYK1 whole entry): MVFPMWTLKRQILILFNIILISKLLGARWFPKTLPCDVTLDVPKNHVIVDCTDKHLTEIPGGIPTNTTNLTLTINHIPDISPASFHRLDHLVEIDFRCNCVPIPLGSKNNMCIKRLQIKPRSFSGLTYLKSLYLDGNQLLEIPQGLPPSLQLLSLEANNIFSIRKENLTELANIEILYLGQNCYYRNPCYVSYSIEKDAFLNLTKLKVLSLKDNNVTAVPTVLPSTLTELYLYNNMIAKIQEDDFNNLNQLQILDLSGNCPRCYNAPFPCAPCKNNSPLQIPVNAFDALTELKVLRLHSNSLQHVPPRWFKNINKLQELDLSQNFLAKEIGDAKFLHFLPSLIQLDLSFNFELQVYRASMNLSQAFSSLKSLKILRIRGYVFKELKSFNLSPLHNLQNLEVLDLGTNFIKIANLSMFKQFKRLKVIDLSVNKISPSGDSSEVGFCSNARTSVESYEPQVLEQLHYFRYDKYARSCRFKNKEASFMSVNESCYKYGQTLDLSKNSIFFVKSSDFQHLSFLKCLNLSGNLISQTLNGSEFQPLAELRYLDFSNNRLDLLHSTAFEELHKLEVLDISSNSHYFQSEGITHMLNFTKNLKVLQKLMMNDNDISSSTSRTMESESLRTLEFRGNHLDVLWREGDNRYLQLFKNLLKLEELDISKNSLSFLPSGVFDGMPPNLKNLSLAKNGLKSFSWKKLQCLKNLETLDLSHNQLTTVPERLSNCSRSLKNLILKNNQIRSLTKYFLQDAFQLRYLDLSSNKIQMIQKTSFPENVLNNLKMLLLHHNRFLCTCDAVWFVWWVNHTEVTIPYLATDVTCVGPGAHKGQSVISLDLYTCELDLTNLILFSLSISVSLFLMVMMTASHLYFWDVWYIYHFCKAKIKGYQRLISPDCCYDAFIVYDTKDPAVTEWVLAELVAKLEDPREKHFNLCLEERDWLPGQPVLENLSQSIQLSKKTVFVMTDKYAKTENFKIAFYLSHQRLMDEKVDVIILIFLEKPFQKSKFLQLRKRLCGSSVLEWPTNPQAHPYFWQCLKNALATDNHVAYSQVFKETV
Procedure, shortened: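 HEK293 cells stably transfected with human TLR7 plus an NF-κB-driven SEAP reporter. EC50 taken from reporter read-out, given as the mean of two independent experiments.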

[3] = target: T2, Toll-like receptor 7 (Homo sapiens) (UniProt Q9NYK1); assay: Potency index, ratio of EC50 of 852A to EC50 of test compound for human TLR7 expressed in HEK293 cells by NFkappaB SEAP reporter gene assay; type: cell-based
T2 sequence (whole entry): T1 sequence (Q9NYK1 whole entry)

[4] = Potency index, ratio of antitumor activity of 852A to test compound against mouse HM1 cells xenografted in B6C3F1 mouse; type: functional
[5] = Antitumor activity against mouse HM1 cells xenografted in B6C3F1 mouse assessed as inhibition of lung metastasis at 0.1 mg/kg, iv administered biweekly starting on day 1 post tumor xenografting measured on day 35 post tumor xenografting; type: functional; settings: in the assay text read “starting on day 11 post” for “starting on day 1 post”
Procedure, shortened: (§1)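 HM-1 ovarian cancer cells injected subcutaneously into B6C3F1 mice on day 0. Primary tumor surgically removed under isoflurane on day 10. Compound given intravenously twice weekly from day 11. Lung metastases counted on day 35 and expressed as % inhibition. Six mice per group, mean ± SD. Significance versus vehicle by Wilcoxon test.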

[6] = Half life in Balb/c mouse at 1 mg/kg, iv; type: ADME, organism-based; parameters: dose 1 mg/kg, route intravenous; settings: in vivo
Procedure, shortened: (§2)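 Female Balb/c mice dosed intravenously at 1 mg/kg. Vdss and T1/2 calculated from this PK study.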

Mus musculus [7] = assay: Increase in IFN level in Balb/c mouse plasma at 1 mg/kg, iv measured after 6 hrs post dose by L929 cells and VSV based bioassay; type: functional
Procedure, shortened: (§3)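 Female Balb/c mice were given a single intravenous dose of test compound. Plasma interferon was sampled 6 h post dose and quantified by a bioassay using L929 cells challenged with vesicular stomatitis virus, with values reported in IU/mL.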

Toll-like receptor 7 [8] = target: T3, Toll-like receptor 7 (Mus musculus, UniProt P58681); assay: Agonist activity at mouse TLR7
T3 sequence (P58681 whole entry): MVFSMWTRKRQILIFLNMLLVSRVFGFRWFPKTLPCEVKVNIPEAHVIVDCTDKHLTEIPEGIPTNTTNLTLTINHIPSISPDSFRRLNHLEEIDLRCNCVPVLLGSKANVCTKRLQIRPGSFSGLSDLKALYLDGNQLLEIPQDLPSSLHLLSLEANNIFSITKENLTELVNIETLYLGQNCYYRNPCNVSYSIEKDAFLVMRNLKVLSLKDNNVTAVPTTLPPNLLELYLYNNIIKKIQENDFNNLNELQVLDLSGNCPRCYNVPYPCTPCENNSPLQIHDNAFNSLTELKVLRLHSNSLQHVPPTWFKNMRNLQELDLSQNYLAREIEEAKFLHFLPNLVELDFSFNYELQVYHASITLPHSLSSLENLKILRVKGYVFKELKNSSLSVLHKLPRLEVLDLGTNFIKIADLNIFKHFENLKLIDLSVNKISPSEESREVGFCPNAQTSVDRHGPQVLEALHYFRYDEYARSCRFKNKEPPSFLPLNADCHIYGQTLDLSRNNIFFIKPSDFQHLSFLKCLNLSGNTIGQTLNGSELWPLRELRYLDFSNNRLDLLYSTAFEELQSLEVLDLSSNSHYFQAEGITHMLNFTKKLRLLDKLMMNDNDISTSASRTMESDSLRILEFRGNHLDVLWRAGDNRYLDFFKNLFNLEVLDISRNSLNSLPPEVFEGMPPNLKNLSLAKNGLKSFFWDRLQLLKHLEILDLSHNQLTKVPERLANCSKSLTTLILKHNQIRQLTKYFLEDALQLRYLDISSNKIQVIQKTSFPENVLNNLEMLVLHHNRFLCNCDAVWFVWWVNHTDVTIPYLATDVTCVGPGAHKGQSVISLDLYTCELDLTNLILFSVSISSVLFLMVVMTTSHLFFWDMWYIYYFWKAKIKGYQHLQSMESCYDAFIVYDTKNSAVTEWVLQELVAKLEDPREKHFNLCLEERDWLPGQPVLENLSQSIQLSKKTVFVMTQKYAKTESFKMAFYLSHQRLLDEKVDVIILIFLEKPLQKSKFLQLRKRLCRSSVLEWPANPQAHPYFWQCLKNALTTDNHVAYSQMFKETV

[9] = Volume of distribution at steady state in Balb/c mouse at 1 mg/kg, iv; type: ADME, organism-based; parameters: dose 1 mg/kg, route intravenous; settings: in vivo, read-out: Vdss; procedure, shortened: as §2
[10] = Antitumor activity against mouse HM1 cells xenografted in B6C3F1 mouse assessed as inhibition of lung metastasis at 1 mg/kg, iv administered biweekly starting on day 11 post tumor xenografting measured on day 35 post tumor xenografting
[11] = Antitumor activity against mouse HM1 cells xenografted in B6C3F1 mouse assessed as inhibition of lung metastasis at 10 mg/kg, iv administered biweekly starting on day 1 post tumor xenografting measured on day 35 post tumor xenografting; type: functional; settings: in the assay text read “starting on day 11 post” for “starting on day 1 post”; procedure, shortened: as §1
[12] = Antitumor activity against mouse HM1 cells xenografted in B6C3F1 mouse assessed as inhibition of lung metastasis at 1 mg/kg, iv administered biweekly starting on day 1 post tumor xenografting measured on day 35 post tumor xenografting; type: functional; settings: in the assay text read “starting on day 11 post” for “starting on day 1 post”; procedure, shortened: as §1
Mus musculus [13] = assay: Increase in IFN level in Balb/c mouse plasma at 10 mg/kg, iv measured after 6 hrs post dose by L929 cells and VSV based bioassay; type: functional; procedure, shortened: as §3

SMILES	solubility [1] [µg/mL]	EC50 (Toll-like receptor 7 [2]) [nM]	other results
CCCCNc1nc(N)c2[nH]c(=O)n(Cc3ccc(OCCN4CCOCC4)nc3)c2n1	34 (≈ 76.8 µM)	50.2	–
CCCCNc1nc(N)c2[nH]c(=O)n(Cc3cccc(CN4CCCCC4)c3)c2n1	–	30.1	–
CCCCNc1nc(N)c2nc(O)n(Cc3ccc(C)cc3)c2n1	< 1	166	–
CCCCNc1nc(N)c2[nH]c(=O)n(Cc3ccc(CN(C)C)cc3)c2n1	98 (≈ 265 µM)	9.3	–
CCCCNc1nc(N)c2[nH]c(=O)n(Cc3ccc(N4CCN(C)CC4)nc3)c2n1	7 (≈ 17 µM)	5.4	–
CCCCNc1nc(N)c2[nH]c(=O)n(Cc3ccc(OCCN(C)C)nc3)c2n1	372 (≈ 929 µM)	7.2	Ratio EC50 [3]: 370; Ratio [4]: >100; inhibition in vivo at 0.1 mg/kg [5]: 78%; half-life [6]: 1.3 h; Activity (Mus musculus [7]): 840 IU/ml; EC50 (Toll-like receptor 7 [8]): 4.6 nM; Vd [9]: 6.6 L/kg; inhibition in vivo at 1 mg/kg [10]: 100%
CCCCNc1nc(N)c2[nH]c(=O)n(Cc3ccc(CN4CCN(C)CC4)cc3)c2n1	108 (≈ 254 µM)	7	–
CCCCNc1nc(N)c2[nH]c(=O)n(Cc3ccc(CN4CCOCC4)cc3)c2n1	8 (≈ 19.4 µM)	58	–
CCCCNc1nc(N)c2nc(O)n(Cc3ccc(C)nc3)c2n1	< 1	32	–
CCCCNc1nc(N)c2nc(O)n(Cc3ccc(OC)nc3)c2n1	< 1	28.1	–
CCCCNc1nc(N)c2[nH]c(=O)n(Cc3ccc(N4CCC(N(C)C)C4)nc3)c2n1 (configuration not stated)	53 (≈ 125 µM)	7.4	–
CCCCNc1nc(N)c2[nH]c(=O)n(Cc3ccc(OCCCN(C)C)nc3)c2n1	288 (≈ 695 µM)	–	–
CCCCNc1nc(N)c2[nH]c(=O)n(Cc3ccc(N(C)CCCN(C)C)nc3)c2n1	725 (≈ 1700 µM)	72.8	–
CCCCNc1nc(N)c2[nH]c(=O)n(Cc3ccc(OCCCCN(C)C)nc3)c2n1	350 (≈ 817 µM)	15.2	–
CCCCNc1nc(N)c2[nH]c(=O)n(Cc3ccc(N4CCNCC4)nc3)c2n1	63 (≈ 158 µM)	48.5	–
CCCCNc1nc(N)c2[nH]c(=O)n(Cc3ccc(CN4CCCCC4)cc3)c2n1	19 (≈ 46.4 µM)	7.6	–
CCCCNc1nc(N)c2[nH]c(=O)n(Cc3ccc(OCCNC)nc3)c2n1	–	166	–
CCCCNc1nc(N)c2[nH]c(=O)n(Cc3cccc(CN4CCN(C)CC4)c3)c2n1	–	130	–
CCCCNc1nc(N)c2[nH]c(=O)n(Cc3ccc(N4CCC(N(C)C)CC4)nc3)c2n1	71 (≈ 162 µM)	9.4	–
CCc1nc2c(N)nc3ccccc3c2n1CCCCNS(C)(=O)=O [CPG-52852]	–	2660	inhibition in vivo at 10 mg/kg [11]: 55%; inhibition in vivo at 1 mg/kg [12]: 6%; Activity (Mus musculus [13]): 19 IU/ml; EC50 (Toll-like receptor 7 [8]): 6220 nM
